# Measured values from different studies.
# Compare with care: the assays were run in different laboratories.
# Cell line: A549
# Observed: cell growth or viability
Compound,method,tested at,time,endpoint,result
C=C(C)[C@H](CC=C(C)C)Cc1c(O)cc(O)c2c1O[C@H](c1ccc(O)cc1O)CC2=O,MTT,,48 h,IC50,18.1 µM
O=C1OC2(c3ccccc31)c1ccc(O)c(Cl)c1Oc1c2ccc(O)c1Cl,CCK-8,,48 h,CC50,> 200 µM
O=C(O)CCCCC#CCCCCCCCCCc1ccccc1,MTS,,24 h,IC50,18 µM
CC(=O)O[C@H]1C(=O)[C@@]2(C)[C@H]([C@H](OC(=O)c3ccccc3)[C@]3(O)C[C@H](OC(=O)[C@H](O)[C@@H](NC(=O)c4ccccc4)c4ccccc4)C(C)=C1C3(C)C)[C@]1(OC(C)=O)CO[C@@H]1C[C@@H]2O,MTT,,48 h,IC50,0.45 µM
O=C1OC2(c3ccccc31)c1cc(Br)c(O)c(Br)c1Oc1c2cc(Br)c(O)c1Br,CCK-8,,48 h,CC50,> 200 µM
CCN(Cc1cnc2nc(N)nc(N)c2n1)c1ccc(C(=O)c2ccccc2)cc1,ATP luminescence,,,GI50,0.23 µM
O=C1OC2(c3ccccc31)c1ccc(O)c(Br)c1Oc1c2ccc(O)c1Br,CCK-8,,48 h,CC50,> 200 µM
COc1ccc(S(=O)(=O)ON=C2C=C(C)C(=O)C(C)=C2)cc1,,,,CC50,> 30 µM
CCCCCCCCCCCCCCCC(=O)O,MTS,,24 h,IC50,145 µM
O=C1OC2(c3ccccc31)c1ccc(O)c(I)c1Oc1c2ccc(O)c1I,CCK-8,,48 h,CC50,> 200 µM
Nc1nc(N)c2nc(CNc3cccc4ccccc34)cnc2n1,ATP luminescence,,,GI50,1.29 µM
C=C(C)C(O)Cc1c(O)c(CC=C(C)C)c2occ(-c3ccc(O)cc3)c(=O)c2c1O (stereo not drawn),MTT,100 µg/mL,,viability,91.6%
CCOC(=O)C1CCN(C(=O)c2ccc(N(CC)Cc3cnc4nc(N)nc(N)c4n3)cc2)CC1,ATP luminescence,,,GI50,4.38 µM
COc1cc2oc(-c3ccc(O)cc3O)c(CC=C(C)C)c(=O)c2c(O)c1/C=C/C(C)C,crystal violet,,72 h,CC50,38 µM
C=C(C)[C@H](CC=C(C)C)Cc1c(O)cc(OC)c(C(=O)/C=C/c2ccc(O)cc2O)c1O,MTT,,,IC50,57.1 µM
